The results in this text go back to paper PMC5472370 (ACS Omega, 2017).

Each structure is given as a SMILES string.

Experiment [1] addresses T1, mature BACE1 ectodomain (Homo sapiens, UniProt P56817). As to the kind of experiment: WaterLOGSY ligand-observed NMR binding. The conditions noted are these: 30-fold excess of ligand, performed once. The procedure, abridged:
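Ligand-observed NMR on 5 µM mature ectodomain with 0.15 mM ligand (1:30 protein/ligand, ligand from 100 mM DMSO-d6 stock) and D2O added. Recorded at 27 °C on a 600 MHz spectrometer with cryoprobe. Both 1D 1H and WaterLOGSY spectra acquired: 32K points, 14 ppm sweep width, 128 scans. Run at physiological pH, then repeated at acidic pH.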

The target in another experiment is BACE1 D32N mutant (Homo sapiens, UniProt P56817, D93N). As to the kind of experiment: SPR binding to BACE1 D32N mutant. The conditions noted are these: BACE1 D32N catalytic-site mutant. The gist of the method:
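Catalytic-site D32N ectodomain (residues −16 to 393, C-terminal His- plus StrepII-tag), expressed in and purified from E. coli. Amine-coupled to a CM7 chip and run under conditions similar to wild type: 25 °C, 30 s injections at 30 µL/min, DMSO solvent correction. Concentration series 0.03, 0.06, 0.13, 0.25 and 0.50 mM.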
For orientation: SPR reads the build-up and loss of mass on a sensor chip optically.

In experiment [2] the target is T1, mature BACE1 ectodomain. As to the kind of experiment: SPR competition with OM99-2. The conditions noted are these: binding before and after OM99-2 injection, pH 4.5. The gist of the method:
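Run at pH 4.5 on immobilized wild-type ectodomain: 10 mM NaOAc, 150 mM NaCl, 0.05% Tween 20, 5% DMSO, 25 °C. Fragments injected before and after an injection of the peptide inhibitor OM99-2; binding responses compared. Concentration series 0.03, 0.06, 0.13, 0.25 and 0.50 mM.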

Experiment [3] has as its target T1, mature BACE1 ectodomain. Briefly: SPR binding to immobilized WT BACE1. The procedure, abridged: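 Mature ectodomain and a neutravidin reference were amine-coupled on CM7 chips; runs at 25 °C. Running buffers: HBS-N pH 7.4, or 10 mM NaOAc pH 4.5 with 150 mM NaCl; both with 0.05% Tween 20 and 5% DMSO. Injections 30 s at 30 µL/min, with DMSO correction over 2.5–6.5%. Screened at 0.25 mM in duplicate (forward and reverse order) against BACE1, neutravidin and a blank spot. Top 10% retested over 0.03–0.500 mM (8 points, 1.5-fold).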

Chain of BACE1 D32N mutant (P56817 46-454 D93N): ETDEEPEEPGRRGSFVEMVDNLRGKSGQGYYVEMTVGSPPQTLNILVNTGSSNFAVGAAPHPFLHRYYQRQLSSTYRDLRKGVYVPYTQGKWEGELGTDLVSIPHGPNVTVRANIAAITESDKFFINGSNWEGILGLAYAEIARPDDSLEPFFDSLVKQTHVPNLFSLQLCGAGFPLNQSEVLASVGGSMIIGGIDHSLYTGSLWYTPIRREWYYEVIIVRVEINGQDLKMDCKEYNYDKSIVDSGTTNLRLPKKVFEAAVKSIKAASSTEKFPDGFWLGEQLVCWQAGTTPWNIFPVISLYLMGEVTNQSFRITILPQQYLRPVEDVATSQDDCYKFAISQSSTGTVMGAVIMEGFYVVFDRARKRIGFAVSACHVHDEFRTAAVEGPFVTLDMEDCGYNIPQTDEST
T1 sequence (P56817 46-454 limits assumed): as the sequence (P56817 46-454 D93N) above, with N48D counted along it

For the molecule `CN(C)c1nc(N2CCCC2)nc2ccccc12` [Compound 12, N,N-Dimethyl-2-pyrrolidin-1-yl-quinazolin-4-amine], the “WaterLOGSY signal at pH 7.5” value on mature BACE1 ectodomain [1] was “clear positive”. In addition, the “SPR D32N binding” value at BACE1 D32N mutant was “bound”. For the same molecule, the “SPR OM99-2 competition” value at mature BACE1 ectodomain [2] was “reduced binding”.
As for `Brc1cc2c(N3CCNCC3)nccn2c1` [Compound 10, 7-Bromo-1-piperazin-1-yl-pyrrolo[1,2-a]pyrazine], the “WaterLOGSY signal at pH 7.5” value on mature BACE1 ectodomain [1] is listed as “clear positive”. At BACE1 D32N mutant, the “SPR D32N binding” value is listed as “bound”. Besides, the “SPR binding at pH 4.5” value on mature BACE1 ectodomain [3] (WT BACE1, pH 4.5) is on record as “nonspecific binding”. On mature BACE1 ectodomain [2], the “SPR OM99-2 competition” value is on record as “bound”.
Turning to `CC1(c2ccccc2)COCC(N)=N1` (centres unmarked) [Compound 14, 5-Methyl-5-phenyl-2,6-dihydro-1,4-oxazin-3-amine], on mature BACE1 ectodomain [1] (pH 4.5), the “WaterLOGSY signal at pH 4.5” value is “strong positive”. Moreover, the “SPR D32N binding” value at BACE1 D32N mutant was “lost binding”. Also, the “SPR binding to WT BACE1 (mature BACE1 ectodomain)” value at mature BACE1 ectodomain [3] (pH not stated) is listed as “bound strongly”. At mature BACE1 ectodomain [2], the “SPR OM99-2 competition” value was “drastically reduced”.
